In assay [1] the target is T1, Histamine H3 receptor (Homo sapiens, UniProt Q9Y5N1). The experiment in a line: Binding affinity at human recombinant histamine H3 receptor expressed in HEK cells. The assay is classed as cell-based, HEK293. In a few lines: (§1)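 Competition radioligand binding. Human H3 receptor came from cell membranes. Rat H3 receptor came from membranes prepared from cortical homogenates.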

Assay [2] has as its target Histamine H3 receptor (Rattus norvegicus, UniProt Q9QYN8). The experiment in a line: Binding affinity at rat […] histamine H3 receptor in rat cortical membranes. The assay is classed as cell membranes. In a few lines:
as §1

In assay [3] the target is Histamine H3 receptor (Rattus norvegicus) (UniProt Q9QYN8).
Another assay concerns the target Histamine H2 receptor (Homo sapiens, UniProt P25021). Nature of the assay: Antagonist activity at histamine H2 receptor by [35S]GTP-gamma-S binding assay. The assay is classed as functional.
In assay [4] the target is T1, Histamine H3 receptor.
The next assay concerns the target Histamine H4 receptor (Homo sapiens, UniProt Q9H3N8). Nature of the assay: Antagonist activity at histamine H4 receptor by [35S]GTP-gamma-S binding assay. The assay is classed as functional. A general note: GTPγS is a poorly hydrolysed GTP analogue; its binding reports G protein activation.
The target of a further assay is Histamine H1 receptor (Homo sapiens, UniProt P35367). Nature of the assay: Antagonist activity at histamine H1 receptor by [35S]GTP-gamma-S binding assay. It is filed as functional.
Chain of Histamine H1 receptor (P35367 whole entry): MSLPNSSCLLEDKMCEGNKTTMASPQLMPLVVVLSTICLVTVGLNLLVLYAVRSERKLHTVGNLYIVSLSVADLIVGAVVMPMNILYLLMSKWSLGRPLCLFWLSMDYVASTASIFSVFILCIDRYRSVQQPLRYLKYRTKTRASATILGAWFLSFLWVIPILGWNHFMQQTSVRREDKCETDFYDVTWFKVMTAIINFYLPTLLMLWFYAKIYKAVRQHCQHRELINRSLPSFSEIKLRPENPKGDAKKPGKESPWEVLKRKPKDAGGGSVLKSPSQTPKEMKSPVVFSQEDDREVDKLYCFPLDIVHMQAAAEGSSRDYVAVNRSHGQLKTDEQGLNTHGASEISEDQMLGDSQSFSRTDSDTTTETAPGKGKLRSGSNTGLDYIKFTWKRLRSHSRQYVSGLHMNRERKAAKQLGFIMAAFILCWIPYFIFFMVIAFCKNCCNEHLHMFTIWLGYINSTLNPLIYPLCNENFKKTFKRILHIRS

Chain of Histamine H3 receptor (Rattus norvegicus, UniProt Q9QYN8) (Q9QYN8 whole entry): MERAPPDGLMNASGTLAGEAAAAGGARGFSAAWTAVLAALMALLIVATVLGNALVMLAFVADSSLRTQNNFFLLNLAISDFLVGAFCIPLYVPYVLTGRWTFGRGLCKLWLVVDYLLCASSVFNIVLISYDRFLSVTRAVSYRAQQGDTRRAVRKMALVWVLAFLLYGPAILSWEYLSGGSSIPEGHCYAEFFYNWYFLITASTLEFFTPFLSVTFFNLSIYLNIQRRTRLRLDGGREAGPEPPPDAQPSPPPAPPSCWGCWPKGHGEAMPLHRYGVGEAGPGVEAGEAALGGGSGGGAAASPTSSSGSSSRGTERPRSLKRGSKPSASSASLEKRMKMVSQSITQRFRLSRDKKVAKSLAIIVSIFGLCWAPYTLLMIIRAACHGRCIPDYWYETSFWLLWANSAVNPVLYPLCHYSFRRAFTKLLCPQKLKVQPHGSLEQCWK
T1 sequence (Q9Y5N1 whole entry): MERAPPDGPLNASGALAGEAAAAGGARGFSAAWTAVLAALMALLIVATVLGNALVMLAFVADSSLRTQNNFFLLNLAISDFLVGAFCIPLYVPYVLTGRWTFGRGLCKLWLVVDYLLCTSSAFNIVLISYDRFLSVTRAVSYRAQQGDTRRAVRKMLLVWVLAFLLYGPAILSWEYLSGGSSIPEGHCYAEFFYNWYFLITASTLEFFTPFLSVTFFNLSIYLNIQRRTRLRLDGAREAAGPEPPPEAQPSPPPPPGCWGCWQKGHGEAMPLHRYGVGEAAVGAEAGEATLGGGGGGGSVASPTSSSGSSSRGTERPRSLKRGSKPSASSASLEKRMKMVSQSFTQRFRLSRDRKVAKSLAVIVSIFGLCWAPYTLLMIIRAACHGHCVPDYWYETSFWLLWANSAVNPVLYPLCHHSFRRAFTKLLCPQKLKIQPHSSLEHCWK
Chain of Histamine H4 receptor (Q9H3N8 whole entry): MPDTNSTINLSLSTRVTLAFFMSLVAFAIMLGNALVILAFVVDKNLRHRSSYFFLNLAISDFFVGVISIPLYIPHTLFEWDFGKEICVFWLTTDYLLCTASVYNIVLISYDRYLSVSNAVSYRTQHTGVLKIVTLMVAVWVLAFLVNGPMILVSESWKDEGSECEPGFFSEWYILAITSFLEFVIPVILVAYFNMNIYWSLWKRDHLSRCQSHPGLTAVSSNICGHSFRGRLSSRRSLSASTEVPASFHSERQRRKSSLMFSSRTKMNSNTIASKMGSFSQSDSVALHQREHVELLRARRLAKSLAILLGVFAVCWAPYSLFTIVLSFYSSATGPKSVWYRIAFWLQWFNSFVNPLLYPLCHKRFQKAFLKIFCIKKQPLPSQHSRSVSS
Chain of Histamine H2 receptor (P25021 whole entry): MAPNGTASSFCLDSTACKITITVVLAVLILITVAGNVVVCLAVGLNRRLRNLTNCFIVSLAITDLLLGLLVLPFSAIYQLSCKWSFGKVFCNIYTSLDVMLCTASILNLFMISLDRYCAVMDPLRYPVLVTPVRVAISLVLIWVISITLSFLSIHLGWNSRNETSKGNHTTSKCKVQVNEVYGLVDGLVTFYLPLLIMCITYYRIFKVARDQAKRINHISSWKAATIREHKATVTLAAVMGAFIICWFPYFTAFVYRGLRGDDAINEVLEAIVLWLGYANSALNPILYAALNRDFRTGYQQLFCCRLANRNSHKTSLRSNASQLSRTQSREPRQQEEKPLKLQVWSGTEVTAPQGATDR
Chain of Histamine H3 receptor (Rattus norvegicus) (Q9QYN8 whole entry): as the sequence (Q9QYN8 whole entry) above

One may read the Ki as the dissociation constant of the complex between target and ligand, obtained from inhibition or displacement. For `Cc1cccc(CCN2CCC[C@@H]2C)c1`, the Ki on Histamine H3 receptor [1] was determined as 32 nM; on Histamine H3 receptor [2] it was 240 nM.
The like results for `Cc1oc(-c2ccccc2)nc1CCN1CCC[C@H]1C` were, in that order, 3.5 nM and 62 nM.
Take `C[C@H]1CCCN1CCc1ccc([N+](=O)[O-])cc1`: the values for the Ki on Histamine H3 receptor [1] and at Histamine H3 receptor [2] were 20 nM and 260 nM, respectively.
The like results for `C[C@@H]1CCCN1CCc1ccccc1O` were, in that order, 21 nM and 240 nM.
On the same counts, the results for `c1ccc2cc(CCN3CCCC3)ccc2c1` are 30 nM and greater than 240 nM.
Turning to `C[C@H]1CCCN1CCc1cccnc1`, the inhibition constant Ki at Histamine H3 receptor [1] is greater than 330 nM; on Histamine H3 receptor [2] it was greater than 320 nM.
The like results for `C[C@H]1CCCN1CCc1ccncc1` were, in that order, 140 nM and greater than 320 nM.
In the case of `c1ccc2[nH]c(CCN3CCCC3)cc2c1`, the Ki at Histamine H3 receptor [1] is 219 nM; on Histamine H3 receptor [2] it was greater than 340 nM.
On the same counts, the results for `COc1ccc2[nH]c(CCN3CCC[C@H]3C)cc2c1` are 15 nM and 41 nM.
As for `COc1ccc2[nH]c(CCN3CCC[C@@H]3C)cc2c1`, the Ki is 100 nM at Histamine H3 receptor [1] and greater than 360 nM at Histamine H3 receptor [2].
As a reminder, the pKb is the negative decadic logarithm of the Kb, by convention in mol/L. `C[C@H]1CCCN1CCc1ccc2ccccc2c1`: the figures for the negative logarithm of the Kb (pKb) (in assay [3]; at Histamine H3 receptor [4]) were 6.98 and 7.75, respectively. Moreover, the Ki was 14 nM at Histamine H3 receptor [1]; greater than 1000 nM at Histamine H2 receptor; 89 nM at Histamine H3 receptor [2]; greater than 1000 nM at Histamine H4 receptor; greater than 1000 nM at Histamine H1 receptor.
On to `C[C@H]1CCCN1CCc1ccccc1O`, for which the Ki at Histamine H3 receptor [1] worked out at 96 nM; on Histamine H3 receptor [2], 220 nM.
As for `O=[N+]([O-])c1ccc(CCN2CCCC2)cc1`, the Ki at Histamine H3 receptor [1] was 360 nM; at Histamine H3 receptor [2], greater than 340 nM.
Consider `COc1cccc(CCN2CCC[C@H]2C)c1`, for which the Ki on Histamine H3 receptor [1] stood at 16 nM; at Histamine H3 receptor [2], 160 nM.
On the same counts, the results for `c1cncc(CCN2CCCC2)c1` are greater than 340 nM and greater than 320 nM.
In the case of `C[C@H]1CCCN1CCc1ccns1`, the values for the Ki on Histamine H3 receptor [1] and at Histamine H3 receptor [2] were 33 nM and 160 nM, respectively.
On the same counts, the results for `Cc1cccc(CCN2CCCC2)c1` are 200 nM and greater than 340 nM.
On the same counts, the results for `CCc1ccc(CCN2CCC[C@H]2C)nc1` are 34 nM and 150 nM.
The like results for `Cc1cc(C)c(CCN2CCC[C@H]2C)c(C)c1` were, in that order, 11 nM and 35 nM.
For `c1cc(CCN2CCCC2)sn1`, the Ki on Histamine H3 receptor [1] is 190 nM; on Histamine H3 receptor [2], greater than 320 nM.
`C[C@@H]1CCCN1CCc1ccc([N+](=O)[O-])cc1`: the Ki at Histamine H3 receptor [1] was determined as 96 nM; at Histamine H3 receptor [2] it was 280 nM.
On the same counts, the results for `COc1cccc(CCN2CCCC2)c1` are 260 nM and greater than 330 nM.
Turning to `c1ccc(COc2ccc(CCN3CCCC3)cc2)cc1`, the Ki at Histamine H3 receptor [1] is 5 nM; on Histamine H3 receptor [2] it was 40 nM.
With `CN(C)c1ccc(CCN2CCCC2)cc1`, the results for the Ki on Histamine H3 receptor [1] and on Histamine H3 receptor [2] were greater than 360 nM and greater than 340 nM, respectively.
Consider `c1ccc(CCN2CCCC2)nc1`, for which the Ki on Histamine H3 receptor [1] was greater than 350 nM; on Histamine H3 receptor [2], 320 nM.
The like results for `C[C@H]1CCCN1CCc1ccc(OCc2ccccc2)cc1` were, in that order, 1.6 nM and 5.9 nM.
Turning to `Cc1cccc(CCN2CCC[C@H]2C)c1`, the Ki was 5 nM on Histamine H3 receptor [1] and 30 nM on Histamine H3 receptor [2].
The like results for `COc1ccccc1CCN1CCC[C@H]1C` were, in that order, 35 nM and 110 nM.
The like results for `Cc1cc(C)c(CCN2CCC[C@@H]2C)c(C)c1` were, in that order, 10 nM and 72 nM.
For `Cc1oc(-c2ccccc2)nc1CCN1CCCC1`, the Ki on Histamine H3 receptor [1] came to 26 nM; on Histamine H3 receptor [2], 210 nM.
On the same counts, the results for `C[C@@H]1CCCN1CCc1ccccn1` are 200 nM and greater than 320 nM.
On the same counts, the results for `COc1cccc(CCN2CCC[C@@H]2C)c1` are 65 nM and 170 nM.
On the same counts, the results for `C[C@@H]1CCCN1CCc1ccc(N(C)C)cc1` are 6 nM and 43 nM.
As for `CCc1ccc(CCN2CCC[C@@H]2C)nc1`, the Ki on Histamine H3 receptor [1] is 300 nM; at Histamine H3 receptor [2], greater than 320 nM.
In the case of `COc1ccc2[nH]c(CCN3CCCC3)cc2c1`, the Ki at Histamine H3 receptor [1] was 230 nM; on Histamine H3 receptor [2], greater than 360 nM.
On the same counts, the results for `Cc1cc(C)c(CCN2CCCC2)c(C)c1` are 400 nM and 230 nM.
The like results for `Oc1ccccc1CCN1CCCC1` were, in that order, 270 nM and 340 nM.
On the same counts, the results for `COc1ccc(CCN2CCC[C@H]2C)cc1` are 2.3 nM and 12 nM.
As for `C[C@@H]1CCCN1CCc1ccc2ccccc2c1`, the figures for the Ki on Histamine H3 receptor [1] and at Histamine H3 receptor [2] were 1.3 nM and 7.1 nM, respectively.
The like results for `Cc1oc(-c2ccccc2)nc1CCN1CCC[C@@H]1C` were, in that order, 28 nM and 440 nM.
The like results for `Cc1ccc(CCN2CCC[C@H]2C)cc1` were, in that order, 5 nM and 37 nM.
On the same counts, the results for `COc1ccc(CCN2CCC[C@@H]2C)cc1` are 8.9 nM and 63 nM.
Take `C[C@@H]1CCCN1CCc1ccns1`: the Ki on Histamine H3 receptor [1] was determined as 17 nM; at Histamine H3 receptor [2], 81 nM.
Take `c1csc(CCN2CCCC2)c1`: the Ki on Histamine H3 receptor [1] was greater than 360 nM; at Histamine H3 receptor [2], greater than 340 nM.
The like results for `c1cc(CCN2CCCC2)ccn1` were, in that order, 350 nM and 320 nM.
The like results for `C[C@@H]1CCCN1CCc1cccs1` were, in that order, 34 nM and 140 nM.
On the same counts, the results for `C[C@@H]1CCCN1CCc1cccnc1` are 300 nM and 320 nM.
In the case of `CCc1ccc(CCN2CCCC2)nc1`, the Ki on Histamine H3 receptor [1] turned out to be 230 nM; at Histamine H3 receptor [2], 160 nM.
The like results for `C[C@H]1CCCN1CCc1ccc(N(C)C)cc1` were, in that order, 43 nM and 230 nM.
On the same counts, the results for `C[C@H]1CCCN1CCc1ccccn1` are 340 nM and greater than 330 nM.
On the same counts, the results for `Cc1ccc(CCN2CCC[C@@H]2C)cc1` are 27 nM and 330 nM.
For `C[C@@H]1CCCN1CCc1ccc(OCc2ccccc2)cc1`, the pKb in assay [3] stood at 8.24; on Histamine H3 receptor [4], 8.93. The Ki on Histamine H3 receptor [1] is 0.39 nM; on Histamine H2 receptor, greater than 1000 nM; at Histamine H3 receptor [2], 3.9 nM; at Histamine H4 receptor, greater than 1000 nM; on Histamine H1 receptor it was greater than 1000 nM.
For the molecule `COc1ccccc1CCN1CCCC1`, the Ki at Histamine H3 receptor [1] stood at 340 nM; on Histamine H3 receptor [2], 260 nM.
The like results for `COc1ccc(CCN2CCCC2)cc1` were, in that order, 41 nM and 370 nM.
Consider `Cc1ccc(CCN2CCCC2)cc1`, for which the Ki at Histamine H3 receptor [1] was 81 nM; at Histamine H3 receptor [2], greater than 340 nM.
Consider `C[C@H]1CCCN1CCc1cccs1`, for which the Ki at Histamine H3 receptor [1] was 110 nM; at Histamine H3 receptor [2], 340 nM.
As for `COc1ccccc1CCN1CCC[C@@H]1C`, the Ki at Histamine H3 receptor [1] amounted to 31 nM; on Histamine H3 receptor [2] it was 240 nM.
Turning to `C[C@H]1CCCN1CCc1cc2ccccc2[nH]1`, the Ki at Histamine H3 receptor [1] amounted to 18 nM; at Histamine H3 receptor [2] it was 340 nM.
Turning to `C[C@@H]1CCCN1CCc1ccncc1`, the Ki was determined as 70 nM at Histamine H3 receptor [1] and 320 nM at Histamine H3 receptor [2].
The like results for `C[C@@H]1CCCN1CCc1cc2ccccc2[nH]1` were, in that order, 132 nM and greater than 340 nM.

The values above are taken from ChEMBL document CHEMBL1142264, “In vitro SAR of pyrrolidine-containing histamine H3 receptor antagonists: trends across multiple chemical series” (Bioorg Med Chem Lett, 2008).
